From ChEMBL document CHEMBL4428027, “3-Hydroxypyrimidine-2,4-diones as Selective Active Site Inhibitors of HIV Reverse Transcriptase-Associated RNase H: Design, Synthesis, and Biochemical Evaluations” (J Med Chem, 2016)

Legend:
[1] = target: T1, Human immunodeficiency virus type 1 reverse transcriptase (Human immunodeficiency virus 1, UniProt Q72547); test: Inhibition of RNase H activity of full length recombinant HIV1 reverse transcriptase assessed as reduction in RNA 5'-end directed cleavage using HTS3 substrate
[2] = target: T1, Human immunodeficiency virus type 1 reverse transcriptase; test: Inhibition of RNase H activity of full length recombinant HIV1 reverse transcriptase assessed as reduction in nonspecific internal cleavage using HTS1 substrate; conditions: read-out: IC50
Outline: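 Recombinant p66/p51 RT heterodimer. Fluorescent RNA/DNA duplex substrate HTS-1 measures internal cleavage. IC50 is the mean of at least three independent experiments.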

[3] = target: T1, Human immunodeficiency virus type 1 reverse transcriptase; test: Inhibition of polymerase activity of HIV1 reverse transcriptase using poly(rA)-oligo(dT)16 and [3H]-TTP incubated for 20 mins by liquid scintillation spectrometry
Outline: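 Reaction mix: 10 µM [3H]-TTP, 40 nM poly(rA)-oligo(dT)16, 50 mM Tris-HCl pH 7.4 (37°C), 60 mM KCl, 5 mM MgCl2. Started with 10 nM RT; 20 min at 37°C. Quenched in ice-cold 10% TCA with 20 mM sodium pyrophosphate, then glass-fibre filtered and washed with TCA and ethanol. Label incorporation read by liquid scintillation.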

[4] = target: T1, Human immunodeficiency virus type 1 reverse transcriptase; test: Inhibition of RNase H activity of full length recombinant HIV1 reverse transcriptase assessed as reduction in DNA 3'-end cleavage using HTS2 substrate
Outline: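 Recombinant p66/p51 RT heterodimer. Fluorescent RNA/DNA duplex substrate HTS-2 reports DNA 3′-end-directed (polymerase-dependent) cleavage. IC50 is the mean of at least three independent experiments.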

[5] = target: T1, Human immunodeficiency virus type 1 reverse transcriptase; test: Inhibition of re-constituted HIV1 reverse transcriptase RNase H domain fragment
Outline: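 Secondary check using a catalytically active, isolated HIV RNase H domain fragment (reconstituted) with duplex substrate HTS-1.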

[6] = Toxicity against human HeLa P4/R5 cells; format: cell-based

SMILES | IC50 ([1]; read-out: IC50) [µM] | IC50 [2] [µM] | IC50 ([3]; read-out: IC50) [µM] | IC50 [4] | IC50 ([5]; read-out: IC50) [µM] | CC50 [6] [µM] | IC50 [3] | IC50 ([4]; read-out: IC50) [µM] | IC50 [1] | IC50 [5]
Cn1c(Oc2ccccc2-c2ccc(Cl)cc2)cc(=O)n(O)c1=O | 13 | 3.3 | 14 | Not Active | – | – | – | – | – | –
Cc1ccc(-c2ccc(Nc3cc(=O)n(O)c(=O)n3C)cc2)cc1 | 6.6 | 2.7 | – | – | 1.9 | 5 | Not Active | 6.5 | – | –
Cn1c(Nc2ccc(-c3ccc(C#N)cc3)cc2)cc(=O)n(O)c1=O | 3.7 | 1.1 | 3.3 | – | 1 | 12 | – | 2.6 | – | –
Cc1noc(C)c1-c1ccccc1Nc1cc(=O)n(O)c(=O)n1C | – | 6.6 | – | Not Active | – | – | Not Active | – | Not Active | –
Cn1c(Oc2cccc(-c3ccc(C(F)(F)F)cc3)c2)cc(=O)n(O)c1=O | – | 9.5 | – | Not Active | – | > 25 | Not Active | – | Not Active | Not Active
COc1cccc(-c2ccccc2Oc2cc(=O)n(O)c(=O)n2C)c1 | – | 5.7 | – | Not Active | 12 | 6 | Not Active | – | Not Active | –
Cn1c(Oc2cccc(-c3ccccc3)c2)cc(=O)n(O)c1=O | 15 | 1 | – | Not Active | 3.9 | 3 | Not Active | – | – | –
COc1ccccc1-c1ccc(Nc2cc(=O)n(O)c(=O)n2C)cc1 | 8.9 | 2.8 | – | – | – | – | Not Active | 9.3 | – | –
O=c1cc(Nc2ccc(-c3ccc(Cl)cc3)cc2)[nH]c(=O)n1O | 0.6 | 0.47 | 0.99 | – | – | – | – | 0.66 | – | –
COc1ccc(-c2cccc(Nc3cc(=O)n(O)c(=O)n3C)c2)cc1OC | 3 | 0.5 | 5.8 | – | 0.9 | 10 | – | 2.2 | – | –
O=c1nc(Nc2ccc(-c3cnc4ccccc4c3)cc2)c2cccnc2n1O | – | – | – | – | – | 2 | – | – | – | –
Cn1c(Oc2ccc(-c3cccc(C#N)c3)cc2)cc(=O)n(O)c1=O | 11 | 1.9 | – | – | – | – | Not Active | 13 | – | –
COc1ccccc1-c1ccc(Oc2cc(=O)n(O)c(=O)n2C)cc1 | 22 | 2.8 | – | Not Active | 6.2 | 5 | Not Active | – | – | –
Cn1c(Nc2cccc(-c3ccc(C#N)cc3)c2)cc(=O)n(O)c1=O | 3.4 | 0.7 | 5 | – | 1 | 10 | – | 2.3 | – | –
COc1ccc(-c2cccc(Nc3cc(=O)n(O)c(=O)n3C)c2)cc1 | 3.1 | 0.5 | 3.6 | – | 1.1 | 3 | – | 2.6 | – | –
Cn1c(Oc2ccc(-c3ccncc3)cc2)cc(=O)n(O)c1=O | 10 | 3.7 | – | Not Active | – | – | Not Active | – | – | –
Cn1c(Oc2ccc(-c3ccccc3)cc2)cc(=O)n(O)c1=O | 6 | 1.9 | – | – | 2.1 | 5 | Not Active | 5.3 | – | –
O=c1cc(Nc2cccc(-c3ccc(Cl)cc3)c2)[nH]c(=O)n1O | 0.37 | 0.22 | 0.86 | – | – | – | – | 0.45 | – | –
COc1ccccc1-c1cccc(Oc2cc(=O)n(O)c(=O)n2C)c1 | 13 | 2.5 | – | Not Active | 4.4 | 6 | Not Active | – | – | –
COc1cccc(-c2cccc(Oc3cc(=O)n(O)c(=O)n3C)c2)c1 | 9.4 | 1 | – | – | 3.6 | 5 | Not Active | 17 | – | –
COc1ccc(-c2ccc(Nc3cc(=O)n(O)c(=O)n3C)cc2)c(OC)c1 | 5.3 | 1.5 | – | – | – | – | Not Active | 4.3 | – | –
Cn1c(Oc2ccccc2-c2ccc(C(F)(F)F)cc2)cc(=O)n(O)c1=O | 21 | 3.9 | – | Not Active | 5.1 | 6 | Not Active | – | – | –
O=c1cc(Nc2ccc(-c3ccc(O)cc3)cc2)[nH]c(=O)n1O | 0.37 | 0.18 | 0.82 | – | – | – | – | 0.45 | – | –

SMILES | IC50 ([1]; read-out: IC50) [µM] | IC50 [2] [µM] | IC50 ([3]; read-out: IC50) [µM] | IC50 [4] | IC50 ([5]; read-out: IC50) [µM] | CC50 [6] [µM] | IC50 [3] | IC50 ([4]; read-out: IC50) [µM] | IC50 [1] | IC50 [5]
Cc1ccc(-c2cccc(Nc3cc(=O)n(O)c(=O)n3C)c2)cc1 | 6.2 | 1.7 | 17 | – | – | – | – | 7.2 | – | –
COc1cc(OC)cc(-c2ccc(Nc3cc(=O)n(O)c(=O)n3C)cc2)c1 | 9.2 | 1.6 | 6.5 | – | 1.8 | 15 | – | 7.2 | – | –
COc1ccc(-c2cccc(Nc3cc(=O)n(O)c(=O)n3C)c2)c(OC)c1 | 4.2 | 1 | 6.3 | – | 1.1 | 6 | – | 2.1 | – | –
Cn1c(Nc2ccc(-c3ccccc3)cc2)cc(=O)n(O)c1=O | 5.1 | 0.8 | – | – | 1.7 | 6 | Not Active | 3.5 | – | –
Cn1c(Oc2ccc(-c3ccc(Cl)cc3)cc2)cc(=O)n(O)c1=O | 11 | 2.4 | – | Not Active | – | – | Not Active | – | – | –
O=c1cc(Nc2ccc(-c3ccccc3)cc2)[nH]c(=O)n1O | 0.3 | 0.25 | 2 | – | 0.15 | > 25 | – | 0.3 | – | –
Cn1c(Oc2cccc(-c3ccc(C#N)cc3)c2)cc(=O)n(O)c1=O | 3.9 | 1.2 | – | – | – | – | Not Active | 6.9 | – | –
O=c1cc(Nc2ccc(-c3cccc(O)c3)cc2)[nH]c(=O)n1O | 0.4 | 0.22 | 0.79 | – | – | – | – | 0.43 | – | –
Cn1c(Nc2ccc(-c3ccc(C(F)(F)F)cc3)cc2)cc(=O)n(O)c1=O | 6.6 | 3.6 | – | – | 2.2 | 10 | Not Active | 8.9 | – | –
Cn1c(Nc2cccc(-c3cncnc3)c2)cc(=O)n(O)c1=O | 3.9 | 1.4 | – | – | 0.9 | > 25 | Not Active | 4.1 | – | –
COc1cc(OC)cc(-c2cccc(Nc3cc(=O)n(O)c(=O)n3C)c2)c1 | 4 | 0.6 | – | – | 1.4 | 10 | Not Active | 2.8 | – | –
COc1cccc(OC)c1-c1cccc(Nc2cc(=O)n(O)c(=O)n2C)c1 | 4.5 | 1.9 | – | – | 1.2 | 8 | Not Active | 6.9 | – | –
Cn1c(Oc2cccc(-c3cccc(C#N)c3)c2)cc(=O)n(O)c1=O | 4.6 | 0.9 | – | – | – | – | Not Active | 6.7 | – | –
Cn1c(Nc2cccc(-c3ccc(O)cc3)c2)cc(=O)n(O)c1=O | 2.7 | 0.75 | 12 | – | – | – | – | 3.8 | – | –
COc1ccccc1-c1cccc(Nc2cc(=O)n(O)c(=O)n2C)c1 | 3.8 | 1.2 | 6.6 | – | 1 | 6 | – | 2.1 | – | –
Cn1c(Oc2ccccc2-c2ccccc2O)cc(=O)n(O)c1=O | – | 11 | – | Not Active | – | – | Not Active | – | Not Active | –
COc1ccc(-c2cccc(Oc3cc(=O)n(O)c(=O)n3C)c2)cc1 | 4.7 | 0.4 | – | – | 1.8 | 2.5 | Not Active | 4 | – | –
COc1ccc(-c2ccc(Oc3cc(=O)n(O)c(=O)n3C)cc2)cc1 | 12 | 1.6 | – | – | 4.7 | 6 | Not Active | 11 | – | –
COc1ccccc1-c1ccccc1Oc1cc(=O)n(O)c(=O)n1C | – | 8.1 | – | Not Active | 13 | 8 | Not Active | – | Not Active | –
COc1cccc(-c2ccc(Nc3cc(=O)n(O)c(=O)n3C)cc2)c1 | 5.1 | 0.8 | – | – | 1.7 | 6 | Not Active | 3.5 | – | –
Cn1c(Oc2ccc(-c3ccc(C(F)(F)F)cc3)cc2)cc(=O)n(O)c1=O | – | 6.2 | – | Not Active | – | – | Not Active | – | Not Active | –
Cn1c(Oc2ccc(-c3ccc(C#N)cc3)cc2)cc(=O)n(O)c1=O | 4.7 | 2.5 | – | – | – | – | Not Active | 11 | – | –
O=c1cc(Nc2ccc(-c3ccccc3O)cc2)[nH]c(=O)n1O | 0.46 | 0.24 | 0.83 | – | – | – | – | 0.49 | – | –
